{"source": "ChEMBL document CHEMBL1671727", "about": "“Expression, purification, and characterization of Aspergillus fumigatus sterol 14-alpha demethylase (CYP51) isoenzymes A and B” (Antimicrob Agents Chemother, 2010)", "key": {"[1]": {"target": "T1, 14-alpha sterol demethylase (Neosartorya fumigata (Aspergillus fumigatus)) (UniProt Q96W81)", "T1 sequence (whole entry)": "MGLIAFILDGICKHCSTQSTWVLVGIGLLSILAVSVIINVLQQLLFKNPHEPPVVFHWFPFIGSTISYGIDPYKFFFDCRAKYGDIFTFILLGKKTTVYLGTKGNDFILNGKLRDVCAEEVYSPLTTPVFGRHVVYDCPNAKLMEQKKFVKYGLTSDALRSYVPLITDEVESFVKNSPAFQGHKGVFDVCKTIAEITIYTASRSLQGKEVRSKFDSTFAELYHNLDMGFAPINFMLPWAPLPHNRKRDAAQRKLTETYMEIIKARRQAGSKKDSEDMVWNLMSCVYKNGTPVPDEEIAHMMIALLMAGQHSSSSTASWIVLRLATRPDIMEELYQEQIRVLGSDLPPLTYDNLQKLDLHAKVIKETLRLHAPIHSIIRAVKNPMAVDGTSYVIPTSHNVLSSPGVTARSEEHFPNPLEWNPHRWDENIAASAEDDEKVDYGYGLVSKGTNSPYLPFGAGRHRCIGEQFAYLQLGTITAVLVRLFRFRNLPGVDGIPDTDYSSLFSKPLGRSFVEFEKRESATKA", "assay": "Binding affinity to Aspergillus fumigatus AF293 sterol 14-alpha demethylase isoenzyme B expressed in Escherichia coli assessed as generation of type I difference spectrum at 4.8 uM"}, "[2]": {"target": "T1, 14-alpha sterol demethylase (Neosartorya fumigata (Aspergillus fumigatus))", "assay": "Binding affinity to Aspergillus fumigatus AF293 sterol 14-alpha demethylase isoenzyme B expressed in Escherichia coli assessed as spectral dissociation constant", "summary_of_the_method": "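His-tagged CYP51 (Af293 sequence, codon-optimised, E. coli-expressed), cholate-solubilised and Ni-NTA purified, at 1 μM in 0.1 M Tris-HCl pH 8.1 with 25% glycerol. Azole (0.05 mg/ml DMSO stock) titrated in split 4.5 mm cuvettes, with DMSO added to the reference. Difference spectra were read at 500–350 nm. Peak-to-trough change was plotted against concentration. Kd came from Morrison (tight binding), Michaelis-Menten or Hill fits.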"}, "[3]": {"target": "T1, 14-alpha sterol demethylase (Neosartorya fumigata (Aspergillus fumigatus))", "assay": "Binding affinity to 1 uM recombinant Aspergillus fumigatus AF293 sterol 14-alpha demethylase isoenzyme B from Escherichia coli membrane suspension assessed as spectral dissociation constant"}}, "note": "Activity calls are given as the source filed them. No cut-off for these calls is given here.", "data": [{"smiles": "C=C(CC[C@@H](C)[C@H]1CC[C@@]2(C)C3=C(CC[C@]12C)[C@@]1(C)CC[C@H](C)C(C)(C)C1CC3)C(C)C", "note": "(stereo not given in full)", "values": [{"measurement": "Activity", "setting": "[1]", "value": "Active"}, {"measurement": "Ks", "setting": "[2]", "value": 22.6, "unit": "µM"}, {"measurement": "Ks", "setting": "[3]", "value": 4.1, "unit": "µM"}]}, {"smiles": "CC(C)=CCC[C@@H](C)[C@H]1CC[C@@]2(C)C3=C(CC[C@]12C)[C@@]1(C)CC[C@H](O)C(C)(C)[C@@H]1CC3", "values": [{"measurement": "Ks", "setting": "[2]", "value": 8.6, "unit": "µM"}, {"measurement": "Ks", "setting": "[3]", "value": 3.1, "unit": "µM"}]}]}
